# Only some compounds are listed: those with a hit (about 1.5% of all), similar ones and a draw of the others.
# Keap1 Nrf2 FP: Keap1-Nrf2 (human) interaction inhibition; AID 504523; 340,000 compounds, 0.15% hits; inhibition, % at 9.4 µM; Keap1 Kelch-Nrf2 peptide fluorescence polarization, 1536-well; Q14145; in the data active = inhibition above about 12%;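 note: human Keap1 Kelch domain with fluorescein labeled Nrf2 9mer peptide probe; 0% = neutral control wells and 100% = peptide positive control; higher means more block of Keap1 binding to Nrf2 peptide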
# CaV13 FRET inh: Disruptors of the CACNA1D IQ motif to Ca2+-dependent inactivation inhibitor domain association, primary screening, Förster resonance energy transfer in intact living … | HEK cells, CFP/YFP FRET ICDI-IQ, plate reader, 10 min; percent FRET-ratio fall versus neutral wells | inhibition, % at 12.3 µM | 340,000 compounds, 0.098% hits | AID 743397;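 active = mean replicate inhibition of at least 30% and at least 1% of replicates passing that level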;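 note: 0% = median of the neutral control wells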
# CAL PDZ FP-1: blocks peptide binding to human CAL PDZ domain | Q9HD26 | 330,000 compounds, 0.02% hits | inhibition, % at 20 µM | purified CAL PDZ, TMR-peptide fluorescence polarization, 1 h | AID 504414;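 active = highest replicate inhibition of at least 40%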;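 note: plate controls were DMSO neutral control wells for no effect and unlabeled competitor peptide control wells for full effect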
#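 material = purified tagged CAL PDZ domain construct (CerCALP) | compound dosing = 20 µM, one dose | times = 1 h at RT | measured by = fluorescence polarization from S- and P-plane intensities, G-factor corrected | read-out = inhibition from polarization loss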
# C-LANA FP: blocks KSHV LANA C-terminal domain binding to DNA; MBP-C-LANA/FAM-LBS DNA binding, fluorescence polarization; inhibition, % at 9 µM; 340,000 compounds, 0.078% hits;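 active = highest replicate inhibition at or above 60% at 9 µM, even if other replicates fall short; inactive = all replicates below 60% inhibition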;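 note: 0% = neutral control wells and 100% = 4 µM acridine orange control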
# LANA-H2B inh: blocks KSHV LANA binding to histone H2A/H2B; cell-free LANA-H2A/H2B peptide, fluorescence polarization; 320,000 compounds, 0.6% hits; AID 2629; inhibition, % (test concentration not listed); Q9QR71; in the data active = inhibition mostly above about 10%, no sharp cut-off; inactive = mostly below about 6.7%
# CAL PDZ FP-2: inhibitors of human CAL PDZ peptide binding; Q9HD26; purified CAL PDZ, TMR-peptide fluorescence polarization, 1 h; inhibition, % at 24.9 µM; 300,000 compounds, 0.92% hits;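 active = mean inhibition of at least 30% with at least half of replicates also reaching 30%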;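 note: 0% = DMSO neutral control and 100% = excess unlabeled competitor peptide PRC23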
# * = called active by the depositor; ? = inconclusive; . = no result shown; + = active, no number; ! = not active in a repeat.
SMILES,Keap1 Nrf2 FP,CaV13 FRET inh,CAL PDZ FP-1,C-LANA FP,LANA-H2B inh,CAL PDZ FP-2
COc1ccc(CCNC(=O)c2ccc3nc(N4CCCCC4)sc3c2)cc1OC,2,-5,-1,0,-4,.
O=C(CN1C(=O)NC2(CCCC2)C1=O)Nc1ccccc1F,-8,-9,0,1,27*,0
O=C(COc1ccc(-n2cnnn2)cc1)NC(=O)NCc1ccccc1,-5,-5,-2,0,7,50*
COc1ccccc1-c1nn(-c2ccccc2)cc1C(=O)N1CCc2ccccc2C1,0,-6,0,0,2,4
Oc1c(Br)cc(/C=N/n2c(-c3ccccc3)n[nH]c2=S)cc1Br,-3,-2,1,-7,0,-1
CC(C(=O)NCc1ccc(Cl)cc1)n1cccc1C(=O)c1ccccc1 (centres undefined),-4,-2,-3,0,19*,-3
O=C(OCCN1C(=O)c2cccc3c(N4CCOCC4)ccc(c23)C1=O)c1ccccc1Cl,55*,-18,-2,48,27*,-2
Cc1cccc(NS(=O)(=O)c2c(C)nc3scc(C)n3c2=O)c1,1,-2,-3,0,3,0
CC(=O)[C@]1(O)Cc2c(O)c3c(c(O)c2[C@@H](O[C@H]2C[C@H](N)[C@H](O)[C@H](C)O2)C1)C(=O)c1ccccc1C3=O,.,.,.,.,49*,.
COc1cc(CNCc2ccc(OC)c(OC)c2OC)cc(OC)c1,11,-4,-1,4,37*,.
CCCCNC(=O)C[C@@H]1C[C@@]2(C(=O)OCC)CCCC=C2N(Cc2ccc3c(c2)OCO3)C1=O,.,-2,.,.,.,.
C[C@@H]1ON(C)[C@H]2C[C@H]3c4[nH]c5cccc(-c6ccccc6F)c5c4CCN3C(=O)[C@@H]12,.,-10,.,.,.,.
CCc1nnc(NC(=O)CSc2nc(-c3ccc(OC)cc3)ns2)s1,-1,-4,0,3,1,51*
CC(C)OP(=O)(OC(C)C)C(O)c1ccc2c(c1)OCO2 (centres undefined),0,-3,-1,0,1,-4
CCOC(=O)C(NC(=O)c1ccccc1)(OCC1(CC)COC1)C(F)(F)F (centres undefined),-4,41*,-2,0,1,0
CCc1nc2c(OCC(=O)C(C)(C)C)cccn2c1N(C)C(=O)Nc1ccccc1OC,.,-6,.,.,.,.
Cc1ccc(C(C)C)c(OCCn2ccnc2C)c1,-3,-1,1,7,0,-4
CC1(c2ccccc2)CC(C)(C)N(C(N)=O)c2ccccc21 (centres undefined),4,-6,-1,2,22*,-4
O=[N+]([O-])/C(=C\Nc1ccccc1Cl)S(=O)(=O)c1ccccc1,0,.,0,0,0,-1
COc1cc(C(=O)Nc2ccc3nc(N4CCOCC4)sc3c2)cc(OC)c1OC,2,-5,1,0,37*,.
COC(=O)C[C@H]1C=C[C@@H](C(C(=O)OC)C(=O)OC)CN1C(C)=O,2,-8,-1,0,.,91*
Cn1cccc1/C=C1\SC(=S)N(NC(=O)c2ccccc2)C1=O,-37,-6,-2,-5,+,-2
CCOC(=O)N1CCC(N2C(=O)c3cc(C(=O)NC4CCCCC4)ccc3C2O)CC1 (centres undefined),-7,38*,0,2,-2,.
CC1(C)O[C@@H]2C[C@H]3[C@@H]4C[C@H](F)C5=CC(=O)C=C[C@]5(C)[C@@]4(F)[C@@H](O)C[C@]3(C)[C@]2(C(=O)CO)O1,-2,-5,1,0,34*!,-1
Nc1ccc2cc3[nH]c4cc(N)ccc4c3nc2c1,161*,-13,3,164*,.,-2
SMILES,Keap1 Nrf2 FP,CaV13 FRET inh,CAL PDZ FP-1,C-LANA FP,LANA-H2B inh,CAL PDZ FP-2
O=C1CSC(c2ccc([N+](=O)[O-])cc2)N1CCN1CCCCC1 (centres undefined),0,-2,-1,1,-4,44*
O=C(CSc1nc(CCC2CCCC2)nc2ccccc12)NCc1ccc2c(c1)OCO2,-2,-14,-2,3,15*,1
O=C(c1ccco1)N1N=C(c2cccs2)CC1c1ccco1 (centres undefined),1,-7,-2,1,-1,-3
COc1ccc(-n2c(C)ccc2-c2ccccc2)cn1,?,-4,-1,33,79*,-5
CC1(C)CC(=O)N(c2ccc(Cl)cc2Cl)C(=O)C1,-4,-19,1,-1,-7,61*
CN1CCc2c(sc(NC(=O)c3ccco3)c2C(N)=O)C1,2,-5,-2,0,-15,-4
COc1cc2c(cc1OC)C(c1cccc(Cl)c1)CC(=O)N2 (centres undefined),-5,-22,-4,1,-1,.
Cn1nc(C(C)(C)C)cc1C(=O)NN1CCOCC1,-3,-3,-2,0,0,4
CCCCCCCCNC(=O)CC(NS(=O)(=O)c1ccc(NC(C)=O)cc1)C(C)C (centres undefined),-2,-3,-2,1,1,-1
Cc1cccnc1NC(=O)CCC(=O)c1cccs1,-3,-17,1,-1,25*,.
Cc1nnc(NC(=O)c2ccc(Br)o2)s1,3,-18,1,-1,-2,-3
CCOC(=O)c1cc(OC(C)=O)c2ccc(OC)c(OC)c2c1,.,-6,.,.,.,.
O=C(NN=Cc1c(O)ccc2ccccc12)c1ccc2c(c1)OCO2,0,-18,0,2,0,5
Cc1cccc(C)c1NC(=O)CSc1nnc(-c2ccco2)n1N,-2,-5,-1,1,-1,-2
COC(=O)[C@]12C[C@H](CC(=O)NCc3cccc4ccccc34)C(=O)N(Cc3ccccc3)C1=C[C@H](C(C)(C)C)O[C@@H]2C,.,-4,.,.,.,.
Cn1c(=O)c2sc3c(c2n(CC(=O)Nc2ccccc2)c1=O)COC(C)(C)C3,-5,-7,-1,-1,-1,31*
S=C(NCC1CCCO1)N1CCN(Cc2ccccc2Cl)CC1 (centres undefined),-5,+,-1,-1,3,.
CCn1c(SCc2nc3sc(C(=O)O)c(C)c3c(=O)[nH]2)nnc1-c1ccc(Cl)cc1,0,-5,-2,5,+,-3
O=c1c(Cl)c(NCc2ccccc2)cnn1C12CC3CC(CC(C3)C1)C2,-2,-5,0,-1,0,-3
COc1ccc(Nc2nnc(C)c3ccccc23)cc1C(N)=O,0,0,-2,1,1,-2
Cc1cc(C)nc(S/C=C/C(=O)c2ccccc2F)n1,1,-4,0,3,1,80*
CC(=O)N1CCN(C(=O)CCNS(=O)(=O)c2ccc(Br)cc2)CC1,-1,-7,0,0,-7,0
COCc1cc(C)nc(SCC(=O)Oc2ccc(Cl)cc2)c1C#N,-8,47*,-1,0,1,-1
Cc1ccc2[nH]c3c(c2c1)CN(C(=O)CN1CCCc2ccccc21)CC3,-2,.,-1,0,3,58*

# High-throughput results (PubChem BioAssay)
